# In publication PMC5836871 (Journal of Clinical Pharmacology, 2017):
# Several values for one entry are separate records, joined by “and”; a condition that tells them apart may be missing. Equal values may be shown once. Read-outs that look alike come from different tables or passages of the source. Marks after values point to notes of the source that are not given here.
# Columns and labels:
# [1] = format: in vivo, human; conditions: for AUC0–∞ of metabolite, gMean (gCV%) / Cmax of metabolite, gMean (gCV%) / t1/2, gMean (gCV%) / fe0–72 (fraction excreted unchanged in urine), gMean (gCV%): single oral nintedanib 100 mg
# Summary of the method: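 Single oral 100 mg dose of test compound as soft-gelatin capsule, fed. Adults 18–79 y, BMI 18.5–34 kg/m2: Child-Pugh A (score 5–6) or B (7–9) hepatic impairment, plus matched healthy controls. Plasma sampled to day 8 for parent and metabolites. AUC0–∞, Cmax and AUC0–tz compared by log-scale ANOVA (hepatic status fixed, matched pair random); other parameters descriptive.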
# [2] = format: in vitro ADME, human; conditions: for Protein-bound fraction, mean ± SD: plasma spiked with 100 ng/mL 14C-labeled compound
# Summary of the method: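 Predose plasma from Child-Pugh A, Child-Pugh B and matched healthy subjects was spiked ex vivo with 100 ng/mL [14C]-labelled test compound or its [14C]-labelled metabolite. Binding was measured in vitro by equilibrium dialysis, with radioactivity quantified by liquid scintillation counting. The protein-bound fraction is reported as the group mean ± SD.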
# [3] = ref BI, data on file, cited from earlier work
# [4] = cited from earlier work
# [5] = test system: P‐glycoprotein; conditions: cited from earlier work
# [6] = Safety and tolerability; format: in vivo, human
# Summary of the method: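 Open-label, parallel-group, matched-group phase 1 study in adults aged 18–79 with BMI 18.5–34 kg/m2 (Child-Pugh A, Child-Pugh B, and healthy subjects matched by age, weight, race, smoking and sex). Each subject took one oral soft-gelatin capsule with 240 mL water, fed. AEs were recorded from dosing to the end of the 28-day follow-up and coded by MedDRA v17.1. Relatedness was judged by the investigator.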
# [7] = Child-Pugh A subjects vs healthy subjects
# [8] = Child-Pugh A, Child-Pugh B, healthy subjects
# [9] = Child-Pugh B subjects vs healthy subjects
# [10] = Child-Pugh A matched healthy subjects (n = 8)
# [11] = Child-Pugh B matched healthy subjects (n = 8)
# [12] = Child-Pugh A vs matched healthy subjects
# [13] = Child-Pugh B vs matched healthy subjects
# [14] = single 100 mg dose, Child-Pugh A (n = 8)
# [15] = single 100 mg dose, Child-Pugh B (n = 8)
# [16] = single 100 mg dose, Healthy (n = 17)
compound,measurement,setting,value
CN1CCN(CC(=O)N(C)c2ccc(N/C(=C3\C(=O)Nc4cc(C(=O)O[C@@H]5O[C@H](C(=O)O)[C@@H](O)[C@H](O)[C@H]5O)ccc43)c3ccccc3)cc2)CC1 [BIBF 1202 glucuronide],"AUC0–∞, fold higher than in healthy subjects",[1]; [7],~1.5 fold
same,"Cmax, comparison across groups",[1]; [8],comparable across groups
same,"AUC0–∞, fold higher than in healthy subjects",[1]; [9],~3.5 fold
same,"AUC0–∞ of metabolite, gMean (gCV%)",[1]; Child-Pugh A (n = 8),1040 (95.9) ng∙h/mL
same,"Cmax of metabolite, gMean (gCV%)",[1]; Child-Pugh A (n = 8),15.1 (113) ng/mL
same,"t1/2, gMean (gCV%)",[1]; Child-Pugh A (n = 8),41.1 (45.5) h
same,"AUC0–∞ of metabolite, gMean (gCV%)",[1]; [10],657 (66.8) ng∙h/mL
same,"Cmax of metabolite, gMean (gCV%)",[1]; [10],11.4 (62.0) ng/mL
same,"t1/2, gMean (gCV%)",[1]; [10],31.9 (34.1) h
same,"AUC0–∞ of metabolite, gMean (gCV%)",[1]; Child-Pugh B (n = 8),2650 (285) ng∙h/mL
same,"Cmax of metabolite, gMean (gCV%)",[1]; Child-Pugh B (n = 8),19.6 (201) ng/mL
same,"t1/2, gMean (gCV%)",[1]; Child-Pugh B (n = 8),57.4 (114) h
same,"AUC0–∞ of metabolite, gMean (gCV%)",[1]; [11],761 (69.1) ng∙h/mL
same,"Cmax of metabolite, gMean (gCV%)",[1]; [11],12.7 (76.2) ng/mL
same,"t1/2, gMean (gCV%)",[1]; [11],28.3 (21.9) h
CN1CCN(CC(=O)N(C)c2ccc(N/C(=C3\C(=O)Nc4cc(C(=O)O)ccc43)c3ccccc3)cc2)CC1 [BIBF 1202],"Protein-bound fraction, mean ± SD",[2]; Child-Pugh A (n = 8),81.2 ± 3.6%
same,"Protein-bound fraction, mean ± SD",[2]; Child-Pugh B (n = 8),82.4 ± 5.5%
same,"Protein-bound fraction, mean ± SD",[2]; Healthy (n = 17),85.0 ± 3.0%
same,"Exposure, fold higher than in healthy subjects",[1]; [7],~2 fold
same,"AUC0–∞, fold higher than in healthy subjects",[1]; [9],~17 fold
same,"Cmax, fold higher than in healthy subjects",[1]; [9],9 fold
same,"AUC0–∞ of metabolite, gMean (gCV%)",[1]; Child-Pugh A (n = 8),216 (81.8) ng∙h/mL
same,"Cmax of metabolite, gMean (gCV%)",[1]; Child-Pugh A (n = 8),17.4 (47.1) ng/mL
same,"t1/2, gMean (gCV%)",[1]; Child-Pugh A (n = 8),39.1 (53.8) h
same,"AUC0–∞ of metabolite, gMean (gCV%)",[1]; [10],86.8 (48.8) ng∙h/mL
same,"Cmax of metabolite, gMean (gCV%)",[1]; [10],7.55 (56.2) ng/mL
same,"t1/2, gMean (gCV%)",[1]; [10],24.7 (65.1) h
same,"AUC0–∞ of metabolite, gMean (gCV%)",[1]; Child-Pugh B (n = 8),1190 (86.4) ng∙h/mL
same,"Cmax of metabolite, gMean (gCV%)",[1]; Child-Pugh B (n = 8),60.7 (75.2) ng/mL
same,"t1/2, gMean (gCV%)",[1]; Child-Pugh B (n = 8),46.9 (16.6) h
same,"AUC0–∞ of metabolite, gMean (gCV%)",[1]; [11],70.4 (38.7) ng∙h/mL
same,"Cmax of metabolite, gMean (gCV%)",[1]; [11],6.47 (57.5) ng/mL
same,"t1/2, gMean (gCV%)",[1]; [11],23.6 (50.1) h
COC(=O)c1ccc2c(c1)NC(=O)/C2=C(\Nc1ccc(N(C)C(=O)CN2CCN(C)CC2)cc1)c1ccccc1 [Nintedanib],Time to maximum plasma concentrations,[3]; Asian (n = 39) and European (n = 32) patients with impaired hepatic function and advanced HCC,2 to 3 h
same,"Exposure, fold higher in group II compared with group I","[3]; group II: ALT or AST >2 to ≤5 × ULN or Child-Pugh score 7, group I: ALT and AST ≤ 2 × ULN and Child-Pugh score 5–6",~2 fold
same,Time of absorption (delay by food),[4]; after food intake,~4 h
same,Terminal half-life,[4],10 to 15 h
same,Time of absorption (delay by food),[4]; fasted conditions,approximately 2 hours
same,Exposure increase when administered after food intake,[4]; fed vs fasted,approximately 20%
same,Total body clearance,[4]; healthy subjects,1390 mL/min
same,Elimination through biliary/fecal excretion,[4]; in vivo,> 90%
same,Absolute bioavailability,[4]; nintedanib 100 mg in healthy volunteers,approximately 5%
same,Time to steady state,[4]; of dosing,≤ 7 days
same,Time to maximum plasma concentration,[4]; oral administration,2 to 4 h
same,Protein-bound fraction,[2]; across the groups,> 99%
same,"Exposure, fold higher than in healthy subjects",[1]; [7],~2 fold
same,"AUC0–tz, adjusted gMean ratio",[1]; [12],216.8%
same,"AUC0–∞, adjusted gMean ratio",[1]; [12],215.4%
same,"Cmax, adjusted gMean ratio",[1]; [12],221.8%
same,"Renal clearance, comparison across groups",[1]; [8],comparable across groups
same,"Exposure, fold higher than in healthy subjects",[1]; [9],~8 fold
same,"AUC0–tz, adjusted gMean ratio",[1]; [13],870.7%
same,"AUC0–∞, adjusted gMean ratio",[1]; [13],867.1%
same,"Cmax, adjusted gMean ratio",[1]; [13],761.0%
same,"Time at which Cmax was reached, range",[1]; individual range across all groups,1 to 8 h
same,Median time at which Cmax was reached,"[1]; medians across Child-Pugh A, Child-Pugh B and healthy subjects",3 to 4 h
same,"fe0–72 (fraction excreted unchanged in urine), gMean (gCV%)",[1]; Child-Pugh A (n = 8),0.204 (96.2) %
same,"fe0–72 (fraction excreted unchanged in urine), gMean (gCV%)",[1]; [10],0.102 (37.9) %
same,"fe0–72 (fraction excreted unchanged in urine), gMean (gCV%)",[1]; Child-Pugh B (n = 7),0.543 (31.7)^b %
same,"fe0–72 (fraction excreted unchanged in urine), gMean (gCV%)",[1]; [11],0.0945 (28.7) %
same,P-glycoprotein substrate,[5],substrate of P‐glycoprotein
same,Severe or serious AEs,"[6]; all groups, single 100 mg dose",No severe or serious AEs were reported
same,Tolerability,"[6]; all groups, single dose of 100 mg",well tolerated
same,Diarrhea,[6]; [14],0 n (%)
same,Headache,[6]; [14],0 n (%)
same,Nausea,[6]; [14],0 n (%)
same,Pruritus,[6]; [14],0 n (%)
same,Skin irritation,[6]; [14],0 n (%)
same,Vomiting,[6]; [14],0 n (%)
same,Diarrhea,[6]; [15],1 (12.5) n (%)
same,Headache,[6]; [15],0 n (%)
same,Nausea,[6]; [15],1 (12.5) n (%)
same,Pruritus,[6]; [15],1 (12.5) n (%)
same,Skin irritation,[6]; [15],1 (12.5) n (%)
same,Subjects with any AE,[6]; [15],3 n (%) and 3 (37.5) n (%)
same,Vomiting,[6]; [15],0 n (%)
same,Diarrhea,[6]; [16],0 n (%)
same,Headache,[6]; [16],1 (5.9) n (%)
same,Nausea,[6]; [16],2 (11.8) n (%)
same,Pruritus,[6]; [16],0 n (%)
same,Skin irritation,[6]; [16],0 n (%)
same,Subjects with any AE,[6]; [16],3 n (%) and 3 (17.6) n (%)
same,Vomiting,[6]; [16],1 (5.9) n (%)
